Laboratory results: ChEMBL document CHEMBL1127026, “Novel antagonists of 5-HT3 receptors. Synthesis and biological evaluation of piperazinylquinoxaline derivatives” (J Med Chem, 1993)

How the values were obtained:
[1] = biological target: Serotonin 2 (5-HT2) receptor (Rattus norvegicus) (UniProt P30994+P08909+P14842); test: Tested for antagonistic activity against 5-hydroxytryptamine 2 receptor from rat thoracic aorta; assay type: functional, tissue-based; design: concentration or dose not given beside the values; settings: concentration not given here
Serotonin 2 (5-HT2) receptor (Rattus norvegicus), sequence (P08909 whole entry, looked up): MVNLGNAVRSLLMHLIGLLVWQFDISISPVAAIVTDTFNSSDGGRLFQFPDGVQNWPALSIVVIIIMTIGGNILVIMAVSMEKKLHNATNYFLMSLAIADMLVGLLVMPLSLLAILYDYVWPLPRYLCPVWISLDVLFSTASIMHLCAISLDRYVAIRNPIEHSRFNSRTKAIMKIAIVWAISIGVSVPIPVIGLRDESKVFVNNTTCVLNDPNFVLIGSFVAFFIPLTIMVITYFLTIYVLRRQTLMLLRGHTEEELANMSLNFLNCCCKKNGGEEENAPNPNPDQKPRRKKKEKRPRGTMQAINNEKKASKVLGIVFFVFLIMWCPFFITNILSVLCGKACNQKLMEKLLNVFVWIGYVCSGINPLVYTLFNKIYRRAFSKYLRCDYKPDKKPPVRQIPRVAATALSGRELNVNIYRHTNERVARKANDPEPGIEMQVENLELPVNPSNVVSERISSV
Serotonin 2 (5-HT2) receptor (Rattus norvegicus), sequence (P14842 whole entry, looked up): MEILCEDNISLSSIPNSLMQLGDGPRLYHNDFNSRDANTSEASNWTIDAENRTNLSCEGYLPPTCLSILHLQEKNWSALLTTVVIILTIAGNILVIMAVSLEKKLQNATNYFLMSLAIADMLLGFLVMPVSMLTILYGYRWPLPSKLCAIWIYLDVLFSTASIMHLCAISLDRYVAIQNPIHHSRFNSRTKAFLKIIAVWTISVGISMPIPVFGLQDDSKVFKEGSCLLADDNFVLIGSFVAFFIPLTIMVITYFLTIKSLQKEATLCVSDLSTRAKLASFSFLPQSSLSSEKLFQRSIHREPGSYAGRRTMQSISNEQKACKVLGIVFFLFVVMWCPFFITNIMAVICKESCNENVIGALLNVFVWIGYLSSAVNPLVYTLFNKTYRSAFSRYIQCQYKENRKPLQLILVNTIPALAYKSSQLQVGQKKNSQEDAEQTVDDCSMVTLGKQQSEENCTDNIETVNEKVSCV
Serotonin 2 (5-HT2) receptor (Rattus norvegicus), sequence (P30994 whole entry, looked up): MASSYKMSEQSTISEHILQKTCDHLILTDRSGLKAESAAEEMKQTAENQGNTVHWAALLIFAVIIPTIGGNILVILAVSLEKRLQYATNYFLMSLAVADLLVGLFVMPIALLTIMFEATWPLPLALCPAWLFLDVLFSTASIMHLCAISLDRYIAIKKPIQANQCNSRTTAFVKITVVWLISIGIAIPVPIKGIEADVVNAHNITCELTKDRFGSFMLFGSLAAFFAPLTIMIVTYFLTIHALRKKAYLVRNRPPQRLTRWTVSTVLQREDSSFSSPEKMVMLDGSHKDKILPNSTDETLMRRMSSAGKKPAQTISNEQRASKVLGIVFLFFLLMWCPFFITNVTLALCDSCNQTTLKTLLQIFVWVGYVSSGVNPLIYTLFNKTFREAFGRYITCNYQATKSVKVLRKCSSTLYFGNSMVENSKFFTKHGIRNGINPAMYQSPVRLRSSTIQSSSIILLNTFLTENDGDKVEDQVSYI
In short: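 Thoracic aorta rings (2-3 mm) from male Wistar rats (200-250 g), resting tension 1.5 g, equilibrated 60-90 min. Contracted with 5-HT 3×10^-6 M, taken as 100%. Compounds at 10^-5 M were incubated for 30 min before 5-HT was re-added. Inhibition given as % of the prior response. Means ± SE of 4-6 experiments.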

[2] = system: 5-HT3 receptor (Cavia porcellus); test: Tested for the antagonistic activity against 5-hydroxytryptamine 3 receptor from guinea pig ileum; design: concentration or dose not given beside the values; settings: concentration not given here
[3] = biological target: Serotonin 1 (5-HT1) receptor (Rattus norvegicus, UniProt P28564+P30940+P19327+P28565); test: Displacement of binding of [3H]-5-HT to 5-hydroxytryptamine 1 receptor in rat cerebral cortex; assay type: tissue-based
In short: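 Rat cortical membranes homogenized in 50 mM Tris-HCl, centrifuged, pre-incubated at 37 °C for 10 min, then resuspended with 0.1% ascorbic acid and 10 μM pargyline. Incubated with 0.3 nM [3H]-5-HT for 10 min at 37 °C. Nonspecific binding defined with 10 μM 5-HT. Filtered and counted by scintillation. Means of 3-6 experiments.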

Rattus norvegicus = test: Tested in vivo for antagonistic activity to bradycardic effect of 5-HT in anesthetized rats; assay type: functional; settings: read-out: ID50
In short: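 Male Sprague-Dawley rats (500-550 g), urethane 1 g/kg ip. Heart rate derived from carotid arterial pressure. Serotonin 4 μg/kg iv bolus every 15 min; compounds given iv via the jugular vein 2 min before serotonin. Percent inhibition of bradycardia recorded; ID50 by Litchfield-Wilcoxon.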

[4] = biological target: T1, Serotonin 3 (5-HT3) receptor (Rattus norvegicus, UniProt P35563+Q9JJ16); test: Displacement of binding of [3H]-BRL 43694 to 5-hydroxytryptamine 3 receptor in rat cerebral cortex; assay type: tissue-based
T1 sequence (P35563 whole entry): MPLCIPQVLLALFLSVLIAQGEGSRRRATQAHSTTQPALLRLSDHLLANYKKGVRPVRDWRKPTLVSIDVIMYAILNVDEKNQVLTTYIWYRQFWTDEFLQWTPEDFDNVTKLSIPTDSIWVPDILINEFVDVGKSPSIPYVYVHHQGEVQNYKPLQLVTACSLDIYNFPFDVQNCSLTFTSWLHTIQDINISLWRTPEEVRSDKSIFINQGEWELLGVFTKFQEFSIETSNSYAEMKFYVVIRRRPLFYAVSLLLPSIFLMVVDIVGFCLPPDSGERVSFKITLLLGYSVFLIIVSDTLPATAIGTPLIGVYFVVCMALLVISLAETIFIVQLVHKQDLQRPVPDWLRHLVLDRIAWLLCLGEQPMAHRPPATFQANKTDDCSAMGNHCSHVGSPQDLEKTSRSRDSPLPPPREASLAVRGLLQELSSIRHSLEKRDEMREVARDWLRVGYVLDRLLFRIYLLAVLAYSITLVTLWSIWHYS
T1 sequence (Q9JJ16 whole entry): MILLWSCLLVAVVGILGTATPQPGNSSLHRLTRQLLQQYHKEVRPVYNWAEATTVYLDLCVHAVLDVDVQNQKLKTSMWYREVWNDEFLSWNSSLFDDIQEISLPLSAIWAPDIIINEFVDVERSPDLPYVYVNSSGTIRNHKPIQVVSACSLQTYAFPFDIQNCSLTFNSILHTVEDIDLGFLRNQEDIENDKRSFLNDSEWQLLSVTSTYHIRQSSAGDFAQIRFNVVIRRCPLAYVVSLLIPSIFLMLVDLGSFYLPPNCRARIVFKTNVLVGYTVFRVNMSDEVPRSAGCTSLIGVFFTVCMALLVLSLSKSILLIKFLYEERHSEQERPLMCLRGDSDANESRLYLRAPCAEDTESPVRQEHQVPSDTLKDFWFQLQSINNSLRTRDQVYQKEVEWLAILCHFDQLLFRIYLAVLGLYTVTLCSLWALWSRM

Cavia porcellus = species: Cavia porcellus; test: Antagonism to 2-methyl-5-HT induced contractions in guinea pig ileum; assay type: functional; settings: read-out: pA2 (converted)
In short: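 Isometric recording at 0.5 g resting tension in physiological salt solution gassed with 95% O2/5% CO2 at 37 °C, after 30-min equilibration. Tissue incubated 30 min with a single antagonist concentration before agonist; pA2 calculated against 2-methyl-5-HT by Furchgott's single-concentration method, […]. Means of three to six experiments.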

Compound	inhibition [1]	inhibition [2]	Ki [3]	ED50 (Rattus norvegicus)	Ki [4]	Kb (Cavia porcellus)
Cc1ccc(N2CCN(c3nc4ccccc4nc3C#N)CC2)cc1	4.6%	15.8%	–	–	–	–
N#Cc1nc2ccccc2nc1N1CCN(c2ccc(F)cc2)CC1	–	21.4%	–	–	–	–
N#Cc1nc2ccccc2nc1N1CCN(c2ccc([N+](=O)[O-])cc2)CC1	–	18%	–	–	–	–
CC(=O)c1ccc(N2CCN(c3nc4ccccc4nc3C#N)CC2)cc1	–	7.4%	–	–	–	–
N#Cc1nc2ccccc2nc1N1CCN(Cc2ccc3c(c2)OCO3)CC1	–	28.4%	–	–	–	–
N#Cc1nc2ccccc2nc1N1CCN(Cc2ccccc2)CC1	20.5%	12.4%	–	–	–	–
CCCN1CCN(c2nc3ccccc3nc2C#N)CC1	12.5%	63.3%	> 1000 nM	0.38 mg/kg	40 nM	1000 nM
C=CCN1CCN(c2nc3ccccc3nc2C#N)CC1	9.1%	–	> 1000 nM	0.02 mg/kg	8 nM	0.0631 nM
N#Cc1nc2ccccc2nc1N1CCN(c2cccc(C(F)(F)F)c2)CC1	18.3%	39.5%	–	–	–	–
CCCCN1CCN(c2nc3ccccc3nc2C#N)CC1	–	12.5%	–	–	–	–
COc1cccc(N2CCN(c3nc4ccccc4nc3C#N)CC2)c1	4.6%	3.5%	–	–	–	–
Cc1nccn1CC1CCc2c(c3ccccc3n2C)C1=O (centres undefined) [ONDANSETRON]	0.6%	–	–	0.0004 mg/kg	–	126 nM
CN1CCN(c2nc3ccccc3nc2C#N)CC1	–	48.4%	–	–	–	–
N#Cc1nc2ccccc2nc1N1CCN(CCc2ccccc2)CC1	25%	29.2%	–	–	–	–
CCOC(=O)CN1CCN(c2nc3ccccc3nc2C#N)CC1	5.1%	14.4%	–	–	–	–
CCN1CCN(c2nc3ccccc3nc2C#N)CC1	9.1%	80.5%	> 1000 nM	0.015 mg/kg	100 nM	63.1 nM
CCN1CCN(c2nc3ccc([N+](=O)[O-])cc3nc2C#N)CC1	–	21.3%	–	–	–	–
N#Cc1nc2ccccc2nc1N1CCNCC1	9.1%	63.7%	345 nM	0.027 mg/kg	90 nM	1580 nM
N#Cc1nc2cc([N+](=O)[O-])ccc2nc1N1CCNCC1	–	7.7%	–	–	–	–
CN1[C@@H]2CC[C@H]1C[C@@H](OC(=O)c1c[nH]c3ccccc13)C2.Cl	2.4%	–	> 1000 nM	0.002 mg/kg	3.8 nM	3.98 nM
N#Cc1nc2ccccc2nc1N1CCN(c2ccc(Cl)cc2)CC1	7%	11%	–	–	–	–
COc1ccccc1N1CCN(c2nc3ccccc3nc2C#N)CC1	–	10.6%	–	–	–	–
N#Cc1nc2ccccc2nc1N1CCN(c2ccccc2)CC1	8.4%	21.9%	–	–	–	–
CCN1CCN(c2nc3ccc(N)cc3nc2C#N)CC1	–	43.5%	–	–	–	–
CCCCCN1CCN(c2nc3ccccc3nc2C#N)CC1	3.9%	18%	–	–	–	–
